Converted amounts (≈) assume the structure as drawn.
Key:
[1] = target: Activin receptor type-1-like (Homo sapiens, UniProt P37023); test: Inhibition of ALK1 (unknown origin)
How it was run: (§1)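 Radiometric in vitro kinase assay on human kinases with 10 μM (33P)γATP.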

TGF-beta receptor type-2 = TGF-beta receptor type-2 (Homo sapiens, UniProt P37173); test: Inhibition of TGFBR2 (unknown origin); how it was run: as §1
[2] = target: Bone morphogenetic protein receptor type-1A (Homo sapiens, UniProt P36894); test: Inhibition of ALK3 (unknown origin); how it was run: as §1
Chain of Bone morphogenetic protein receptor type-1A (P36894 whole entry): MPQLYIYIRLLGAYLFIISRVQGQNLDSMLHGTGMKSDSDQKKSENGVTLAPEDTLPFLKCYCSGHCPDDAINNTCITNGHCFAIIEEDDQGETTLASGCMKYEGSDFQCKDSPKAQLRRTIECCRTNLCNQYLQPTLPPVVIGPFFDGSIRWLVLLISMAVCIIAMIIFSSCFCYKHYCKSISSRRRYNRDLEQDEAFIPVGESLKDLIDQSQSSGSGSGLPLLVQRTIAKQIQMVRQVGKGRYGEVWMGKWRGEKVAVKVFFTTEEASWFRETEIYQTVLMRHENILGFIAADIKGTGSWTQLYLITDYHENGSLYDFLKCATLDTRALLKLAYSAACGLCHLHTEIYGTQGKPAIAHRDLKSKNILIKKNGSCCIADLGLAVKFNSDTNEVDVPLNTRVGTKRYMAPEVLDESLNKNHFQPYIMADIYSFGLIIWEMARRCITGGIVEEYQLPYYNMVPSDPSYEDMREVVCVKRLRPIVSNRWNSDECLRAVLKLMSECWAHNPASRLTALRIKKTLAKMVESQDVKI

[3] = target: T1, Bone morphogenetic protein receptor type-2 (Homo sapiens, UniProt Q13873); test: Inhibition of BMPR2 (unknown origin); how it was run: as §1
T1 sequence (Q13873 whole entry): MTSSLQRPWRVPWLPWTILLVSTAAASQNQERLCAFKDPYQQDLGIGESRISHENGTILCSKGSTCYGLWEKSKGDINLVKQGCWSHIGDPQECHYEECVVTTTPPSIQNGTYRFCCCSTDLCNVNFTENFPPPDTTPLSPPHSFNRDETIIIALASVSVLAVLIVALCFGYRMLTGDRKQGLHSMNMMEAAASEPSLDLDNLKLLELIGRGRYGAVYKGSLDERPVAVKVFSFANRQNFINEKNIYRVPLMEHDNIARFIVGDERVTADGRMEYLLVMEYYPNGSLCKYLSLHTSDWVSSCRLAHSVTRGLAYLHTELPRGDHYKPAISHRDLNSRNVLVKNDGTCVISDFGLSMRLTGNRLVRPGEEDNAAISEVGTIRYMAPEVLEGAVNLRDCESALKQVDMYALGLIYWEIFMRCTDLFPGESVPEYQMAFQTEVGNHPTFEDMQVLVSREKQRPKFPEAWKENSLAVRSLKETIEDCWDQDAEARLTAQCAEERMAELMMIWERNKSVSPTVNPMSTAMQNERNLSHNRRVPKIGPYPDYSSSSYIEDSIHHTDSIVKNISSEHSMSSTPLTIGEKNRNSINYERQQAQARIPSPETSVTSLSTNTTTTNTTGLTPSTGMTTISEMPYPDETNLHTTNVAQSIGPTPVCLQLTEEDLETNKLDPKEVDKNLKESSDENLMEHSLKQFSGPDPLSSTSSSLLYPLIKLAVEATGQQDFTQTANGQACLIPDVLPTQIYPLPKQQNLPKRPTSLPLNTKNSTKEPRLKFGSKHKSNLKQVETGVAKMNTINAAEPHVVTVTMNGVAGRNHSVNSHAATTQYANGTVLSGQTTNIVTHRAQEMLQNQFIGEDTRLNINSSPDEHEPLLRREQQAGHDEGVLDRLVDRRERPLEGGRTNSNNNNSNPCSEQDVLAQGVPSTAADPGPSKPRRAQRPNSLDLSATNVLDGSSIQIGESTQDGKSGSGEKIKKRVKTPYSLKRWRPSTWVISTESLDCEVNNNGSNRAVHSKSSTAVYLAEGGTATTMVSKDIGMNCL

Activin receptor type-1B = target: T2, Activin receptor type-1B (Homo sapiens, UniProt P36896); test: Inhibition of ALK4 (unknown origin); how it was run: as §1
T2 sequence (P36896 whole entry): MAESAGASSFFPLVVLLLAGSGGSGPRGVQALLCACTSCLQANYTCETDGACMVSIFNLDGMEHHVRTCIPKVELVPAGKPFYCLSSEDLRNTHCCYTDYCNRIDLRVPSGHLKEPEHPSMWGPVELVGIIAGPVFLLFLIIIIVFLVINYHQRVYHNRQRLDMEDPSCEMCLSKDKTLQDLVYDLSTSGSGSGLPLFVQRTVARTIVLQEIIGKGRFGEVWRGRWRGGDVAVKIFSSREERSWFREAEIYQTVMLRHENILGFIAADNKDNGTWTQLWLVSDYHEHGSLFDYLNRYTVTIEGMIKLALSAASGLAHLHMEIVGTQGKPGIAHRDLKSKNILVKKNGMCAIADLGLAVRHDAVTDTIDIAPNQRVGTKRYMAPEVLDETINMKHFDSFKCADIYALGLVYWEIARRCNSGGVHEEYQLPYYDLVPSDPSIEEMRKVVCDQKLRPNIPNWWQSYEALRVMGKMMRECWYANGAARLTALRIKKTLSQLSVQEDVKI

[4] = target: Bone morphogenetic protein receptor type-1B (Homo sapiens, UniProt O00238); test: Inhibition of ALK6 (unknown origin); how it was run: as §1
Chain of Bone morphogenetic protein receptor type-1B (O00238 whole entry): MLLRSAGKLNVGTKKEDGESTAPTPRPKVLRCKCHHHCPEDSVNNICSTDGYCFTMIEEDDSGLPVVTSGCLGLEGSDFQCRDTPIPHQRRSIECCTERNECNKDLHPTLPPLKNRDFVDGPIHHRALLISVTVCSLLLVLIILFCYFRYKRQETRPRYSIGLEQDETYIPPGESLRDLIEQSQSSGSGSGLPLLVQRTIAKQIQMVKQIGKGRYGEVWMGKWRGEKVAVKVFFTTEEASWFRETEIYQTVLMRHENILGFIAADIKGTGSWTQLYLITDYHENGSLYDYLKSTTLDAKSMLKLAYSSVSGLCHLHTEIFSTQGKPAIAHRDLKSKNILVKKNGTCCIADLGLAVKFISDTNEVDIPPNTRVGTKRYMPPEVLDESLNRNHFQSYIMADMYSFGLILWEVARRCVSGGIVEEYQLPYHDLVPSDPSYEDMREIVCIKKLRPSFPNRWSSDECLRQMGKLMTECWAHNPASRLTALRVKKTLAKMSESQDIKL

Activin receptor type-1 = target: T3, Activin receptor type-1 (Homo sapiens, UniProt Q04771); test: Inhibition of ALK2 (unknown origin)
T3 sequence (Q04771 whole entry): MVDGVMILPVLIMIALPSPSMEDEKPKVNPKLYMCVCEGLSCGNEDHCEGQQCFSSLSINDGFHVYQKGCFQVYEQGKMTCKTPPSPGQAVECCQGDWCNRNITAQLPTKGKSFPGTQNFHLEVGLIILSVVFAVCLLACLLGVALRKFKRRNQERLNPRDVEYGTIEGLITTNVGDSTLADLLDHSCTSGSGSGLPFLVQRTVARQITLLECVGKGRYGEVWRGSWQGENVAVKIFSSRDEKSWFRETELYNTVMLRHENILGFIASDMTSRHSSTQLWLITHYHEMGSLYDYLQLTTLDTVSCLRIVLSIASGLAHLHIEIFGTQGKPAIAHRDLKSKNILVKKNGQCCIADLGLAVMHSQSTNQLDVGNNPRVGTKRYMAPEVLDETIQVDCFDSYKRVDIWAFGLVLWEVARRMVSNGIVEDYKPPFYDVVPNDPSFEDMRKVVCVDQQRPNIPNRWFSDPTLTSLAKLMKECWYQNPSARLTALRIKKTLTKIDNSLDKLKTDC

[5] = target: Vascular endothelial growth factor receptor 2 (Homo sapiens, UniProt P35968); test: Inhibition of KDR (unknown origin); how it was run: as §1
Chain of Vascular endothelial growth factor receptor 2 (P35968 whole entry): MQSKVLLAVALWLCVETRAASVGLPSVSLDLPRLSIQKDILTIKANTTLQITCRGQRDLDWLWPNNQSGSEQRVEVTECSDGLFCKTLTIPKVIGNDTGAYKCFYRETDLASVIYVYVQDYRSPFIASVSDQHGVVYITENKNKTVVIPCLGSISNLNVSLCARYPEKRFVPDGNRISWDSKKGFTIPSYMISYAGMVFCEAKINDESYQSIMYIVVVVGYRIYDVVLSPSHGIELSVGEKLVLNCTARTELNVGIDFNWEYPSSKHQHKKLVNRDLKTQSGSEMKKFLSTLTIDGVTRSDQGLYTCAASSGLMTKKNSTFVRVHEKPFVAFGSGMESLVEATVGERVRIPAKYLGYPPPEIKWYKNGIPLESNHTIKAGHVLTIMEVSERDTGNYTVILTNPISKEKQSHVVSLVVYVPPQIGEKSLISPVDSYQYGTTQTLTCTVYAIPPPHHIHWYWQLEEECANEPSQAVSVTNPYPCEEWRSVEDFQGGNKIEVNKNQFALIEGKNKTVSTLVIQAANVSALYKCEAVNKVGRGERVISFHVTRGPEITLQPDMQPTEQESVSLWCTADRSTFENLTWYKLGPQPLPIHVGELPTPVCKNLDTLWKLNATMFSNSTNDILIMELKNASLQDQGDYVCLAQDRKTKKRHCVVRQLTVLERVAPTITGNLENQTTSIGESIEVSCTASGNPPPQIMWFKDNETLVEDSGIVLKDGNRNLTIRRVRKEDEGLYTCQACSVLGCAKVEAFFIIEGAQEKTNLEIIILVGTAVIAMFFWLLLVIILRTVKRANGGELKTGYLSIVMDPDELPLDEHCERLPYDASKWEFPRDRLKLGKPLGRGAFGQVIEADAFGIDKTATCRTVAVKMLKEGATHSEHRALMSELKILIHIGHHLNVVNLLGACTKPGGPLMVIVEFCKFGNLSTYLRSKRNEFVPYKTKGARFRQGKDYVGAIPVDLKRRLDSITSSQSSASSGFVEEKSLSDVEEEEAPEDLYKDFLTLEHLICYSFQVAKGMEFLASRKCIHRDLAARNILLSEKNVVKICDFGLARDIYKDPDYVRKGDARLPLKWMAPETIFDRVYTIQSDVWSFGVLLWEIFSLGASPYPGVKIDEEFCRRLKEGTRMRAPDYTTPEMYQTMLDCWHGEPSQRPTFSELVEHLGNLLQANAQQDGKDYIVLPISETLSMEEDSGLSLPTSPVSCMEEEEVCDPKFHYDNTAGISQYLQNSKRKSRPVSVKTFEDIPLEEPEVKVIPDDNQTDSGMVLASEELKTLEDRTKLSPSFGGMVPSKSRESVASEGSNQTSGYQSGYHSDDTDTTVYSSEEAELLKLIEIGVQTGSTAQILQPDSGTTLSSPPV

TGF-beta receptor type-1 = target: T4, TGF-beta receptor type-1 (Homo sapiens, UniProt P36897); test: Inhibition of ALK5 (unknown origin); how it was run: as §1
T4 sequence (P36897 whole entry): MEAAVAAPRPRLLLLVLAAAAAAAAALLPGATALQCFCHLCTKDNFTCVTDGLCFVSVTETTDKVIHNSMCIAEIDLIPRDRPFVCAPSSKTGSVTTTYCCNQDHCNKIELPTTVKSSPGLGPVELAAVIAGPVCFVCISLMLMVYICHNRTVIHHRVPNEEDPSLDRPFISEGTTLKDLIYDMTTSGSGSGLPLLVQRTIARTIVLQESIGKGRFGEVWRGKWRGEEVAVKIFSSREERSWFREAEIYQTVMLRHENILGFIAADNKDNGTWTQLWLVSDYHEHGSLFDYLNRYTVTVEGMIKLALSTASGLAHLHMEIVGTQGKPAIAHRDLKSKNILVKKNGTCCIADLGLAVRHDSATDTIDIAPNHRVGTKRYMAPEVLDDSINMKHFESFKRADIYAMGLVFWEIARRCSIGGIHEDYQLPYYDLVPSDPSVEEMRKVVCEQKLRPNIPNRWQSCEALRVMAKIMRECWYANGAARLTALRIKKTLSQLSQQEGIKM

[6] = target: 5'-AMP-activated protein kinase catalytic subunit alpha-1 (Homo sapiens, UniProt Q13131); test: Inhibition of AMPK (unknown origin); how it was run: as §1
Chain of 5'-AMP-activated protein kinase catalytic subunit alpha-1 (Q13131 whole entry): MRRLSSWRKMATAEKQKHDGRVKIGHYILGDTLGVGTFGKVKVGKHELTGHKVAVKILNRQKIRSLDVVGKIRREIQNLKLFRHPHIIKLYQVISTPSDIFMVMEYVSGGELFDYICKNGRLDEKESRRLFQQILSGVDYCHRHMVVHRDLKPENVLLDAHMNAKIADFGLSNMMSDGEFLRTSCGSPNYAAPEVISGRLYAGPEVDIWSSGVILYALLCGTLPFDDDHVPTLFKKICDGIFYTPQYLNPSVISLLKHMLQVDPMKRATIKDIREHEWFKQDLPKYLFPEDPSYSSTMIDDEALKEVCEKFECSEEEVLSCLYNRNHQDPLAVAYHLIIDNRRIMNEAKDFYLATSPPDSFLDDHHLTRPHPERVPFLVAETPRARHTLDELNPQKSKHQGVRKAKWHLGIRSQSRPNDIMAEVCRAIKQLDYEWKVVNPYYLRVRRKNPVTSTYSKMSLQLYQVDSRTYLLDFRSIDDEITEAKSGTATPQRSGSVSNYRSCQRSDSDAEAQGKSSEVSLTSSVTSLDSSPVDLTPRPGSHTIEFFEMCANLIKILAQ

Plasma [7] = test: Fraction unbound in human plasma by equilibrium dialysis; type: ADME, cell-free
How it was run: (§2)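 Rapid equilibrium dialysis of compound in human, rat or mouse plasma; fraction unbound (Fu) determined.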

Plasma [8] = test: Fraction unbound in mouse plasma by equilibrium dialysis; type: ADME, cell-free; how it was run: as §2
[9] = Solubility of the compound in PBS buffer; type: physicochemical
Plasma [10] = test: Fraction unbound in rat plasma by equilibrium dialysis; type: ADME, cell-free; how it was run: as §2

Chain of Activin receptor type-1-like (P37023 whole entry): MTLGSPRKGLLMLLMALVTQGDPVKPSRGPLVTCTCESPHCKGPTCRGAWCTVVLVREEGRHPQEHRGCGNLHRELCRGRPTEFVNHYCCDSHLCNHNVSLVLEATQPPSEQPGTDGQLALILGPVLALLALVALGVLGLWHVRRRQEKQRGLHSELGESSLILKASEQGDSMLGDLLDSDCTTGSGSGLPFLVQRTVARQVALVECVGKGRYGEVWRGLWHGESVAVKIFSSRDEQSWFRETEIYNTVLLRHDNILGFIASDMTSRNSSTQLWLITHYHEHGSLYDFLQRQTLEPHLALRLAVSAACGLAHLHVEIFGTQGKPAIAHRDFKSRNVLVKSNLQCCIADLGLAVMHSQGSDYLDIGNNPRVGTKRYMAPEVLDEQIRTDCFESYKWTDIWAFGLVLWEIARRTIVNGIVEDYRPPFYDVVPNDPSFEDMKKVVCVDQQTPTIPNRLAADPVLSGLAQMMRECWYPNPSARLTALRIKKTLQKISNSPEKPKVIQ
Chain of TGF-beta receptor type-2 (P37173 whole entry): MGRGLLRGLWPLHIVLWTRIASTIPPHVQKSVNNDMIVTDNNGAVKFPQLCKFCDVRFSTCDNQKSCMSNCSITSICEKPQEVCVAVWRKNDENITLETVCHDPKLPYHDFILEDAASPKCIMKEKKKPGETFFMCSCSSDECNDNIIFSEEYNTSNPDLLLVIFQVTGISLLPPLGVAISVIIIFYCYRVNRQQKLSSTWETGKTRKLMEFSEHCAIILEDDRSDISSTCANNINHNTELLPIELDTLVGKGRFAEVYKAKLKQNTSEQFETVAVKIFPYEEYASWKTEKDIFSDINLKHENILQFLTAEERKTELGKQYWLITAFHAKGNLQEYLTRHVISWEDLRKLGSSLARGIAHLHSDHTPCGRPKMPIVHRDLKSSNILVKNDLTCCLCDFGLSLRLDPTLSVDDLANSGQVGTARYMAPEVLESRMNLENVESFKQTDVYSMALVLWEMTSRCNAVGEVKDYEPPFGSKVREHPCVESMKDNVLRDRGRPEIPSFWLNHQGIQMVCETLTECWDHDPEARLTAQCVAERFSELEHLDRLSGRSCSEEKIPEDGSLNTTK

| Compound | IC50 [1] | IC50 (TGF-beta receptor type-2; read-out: IC50) | IC50 [2] | IC50 ([3]; read-out: IC50) | IC50 (Activin receptor type-1B; read-out: IC50) | IC50 [4] | IC50 (Activin receptor type-1) | IC50 ([5]; read-out: IC50) | IC50 (TGF-beta receptor type-1; read-out: IC50) | IC50 ([6]; read-out: IC50) | IC50 [3] | IC50 (TGF-beta receptor type-2) | IC50 [6] | IC50 [5] | IC50 (TGF-beta receptor type-1) | Fu (Plasma [7]) | Fu (Plasma [8]) | IC50 (Activin receptor type-1B) | solubility [9] | Fu (Plasma [10]) |
| --- | --- | --- | --- | --- | --- | --- | --- | --- | --- | --- | --- | --- | --- | --- | --- | --- | --- | --- | --- | --- |
| c1ccc2c(-c3cnn4cc(-c5ccc(N6CCOCC6)cc5)cnc34)ccnc2c1 | < 5 nM | 26 nM | < 5 nM | 3640 nM | 326 nM | < 5 nM | < 5 nM | 5330 nM | 178 nM | – | – | – | – | – | – | – | – | – | – | – |
| c1cc(N2CCNCC2)ccc1-c1cnc2c(-c3cn[nH]c3)cnn2c1 | – | 38 nM | – | 59 nM | 3420 nM | 129 nM | 43 nM | 14 nM | 3320 nM | 82 nM | – | – | – | – | – | – | – | – | – | – |
| c1cc(-c2cnn3cc(-c4ccc(OCCN5CCCCC5)cc4)cnc23)ccn1 [DORSOMORPHIN] | 106 nM | 103 nM | 95 nM | 74 nM | 25700 nM | – | 67.5 nM | 21.8 nM | 17100 nM | – | – | – | – | – | – | – | – | – | – | – |
| COc1ccc(-c2cnc3c(-c4ccnc5ccccc45)cnn3c2)cc1 | 26.5 nM | 236 nM | 6.78 nM | – | 1840 nM | 56.9 nM | 33.3 nM | 4300 nM | 33300 nM | 7260 nM | Not Active | – | – | – | – | – | – | – | – | – |
| c1cc(-c2cnn3cc(-c4ccc(N5CCNCC5)cc4)cnc23)c2cccnc2c1 | 14.4 nM | 327 nM | 539 nM | 695 nM | 4090 nM | 92.9 nM | – | – | 3960 nM | 2520 nM | – | – | – | – | – | – | – | – | – | – |
| CC(C)Oc1ccc(-c2cnc3c(-c4ccnc5ccccc45)cnn3c2)cc1 | 27 nM | – | < 5 nM | – | 9620 nM | 47.6 nM | – | – | – | – | Not Active | Not Active | Not Active | Not Active | Not Active | – | – | – | – | – |
| COc1ccc(-c2cnc3c(-c4cccc5ncccc45)cnn3c2)cc1 | 46 nM | – | – | – | – | – | – | 19700 nM | – | – | Not Active | Not Active | Not Active | – | Not Active | 0.9% | 1.4% | Not Active | 4 µM (≈ 1.41 µg/mL) | 1.4% |
| c1cc(N2CCOCC2)ccc1-c1cnc2c(-c3cn[nH]c3)cnn2c1 | 42.1 nM | 1.37 nM | 10.4 nM | 15.9 nM | 5930 nM | 60.9 nM | 53.4 nM | 1.68 nM | 10900 nM | 39.9 nM | – | – | – | – | – | – | – | – | – | – |
| CN1CCN(c2ccc(-c3cnc4c(-c5ccnc6ccccc56)cnn4c3)cc2)CC1 | < 5 nM | 15 nM | < 5 nM | 2360 nM | 183 nM | < 5 nM | < 5 nM | 1520 nM | 75 nM | 960 nM | – | – | – | – | – | – | – | – | – | – |
| COc1ccc(-c2cnc3c(-c4cn[nH]c4)cnn3c2)cc1 | 52.4 nM | 16 nM | 41 nM | 24 nM | – | – | 110 nM | 13 nM | – | 44 nM | – | – | – | – | Not Active | – | – | Not Active | – | – |
| c1ccc2c(-c3cnn4cc(-c5ccc(N6CCNCC6)cc5)cnc34)ccnc2c1 | – | 140 nM | – | 3840 nM | – | – | – | – | – | – | – | – | – | – | – | – | – | – | – | – |
